Active and inactive are the calls of the source. The rule behind the calls is not given here.
The compounds below were run against T1, Tyrosine-protein phosphatase non-receptor type 11 (Homo sapiens, UniProt Q06124) (assay: Inhibition of SHP2 (unknown origin) using pNPP as substrate).
T1 sequence (Q06124 whole entry): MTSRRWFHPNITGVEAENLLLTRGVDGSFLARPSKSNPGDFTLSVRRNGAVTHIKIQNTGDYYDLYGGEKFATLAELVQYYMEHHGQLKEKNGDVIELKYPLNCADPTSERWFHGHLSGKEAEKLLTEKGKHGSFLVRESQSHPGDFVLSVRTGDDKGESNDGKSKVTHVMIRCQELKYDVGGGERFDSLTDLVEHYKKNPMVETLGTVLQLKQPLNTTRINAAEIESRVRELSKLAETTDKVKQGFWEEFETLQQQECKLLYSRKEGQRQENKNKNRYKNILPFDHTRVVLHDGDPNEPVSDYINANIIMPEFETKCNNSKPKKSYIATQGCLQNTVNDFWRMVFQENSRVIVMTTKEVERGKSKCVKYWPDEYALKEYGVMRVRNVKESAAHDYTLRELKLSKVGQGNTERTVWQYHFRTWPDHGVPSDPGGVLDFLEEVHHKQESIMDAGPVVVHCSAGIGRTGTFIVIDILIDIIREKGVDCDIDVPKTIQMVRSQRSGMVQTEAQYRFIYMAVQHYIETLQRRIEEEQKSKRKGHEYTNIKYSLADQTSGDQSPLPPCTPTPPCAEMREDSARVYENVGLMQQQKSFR
Outline: (§1)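 Same pNPP-substrate phosphatase assay as for PTP1B, applied for selectivity. Compounds were first screened at 20 μg/mL, then tested over a dose range. IC50 was obtained by regression analysis and reported as mean ± SD of three replications. Oleanolic acid served as the positive control.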

Row | SMILES | IC50 [µM]
1 | O=C(O)[C@@H](Cc1ccccc1)N1C(=O)/C(=C/c2cn(-c3ccccc3)nc2-c2ccc(Cl)cc2Cl)SC1=S | 16.7
2 | O=C(O)CN1C(=O)/C(=C/c2cn(-c3ccccc3)nc2-c2ccc3ccccc3c2)SC1=S | 20.9

Species: Homo sapiens
Assay: Selectivity index, ratio of IC50 for inhibition of TCPTP (unknown origin) using pNPP as substrate to IC50 for inhibition of PTP1B (unknown origin) using pNPP as substrate
Outline: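 Both TCPTP and PTP1B IC50 values were measured by the same pNPP hydrolysis assay, derived by regression from triplicate dose-response data. The index is the TCPTP IC50 divided by the PTP1B IC50.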

Row | SMILES | Ratio IC50
3 | O=C(O)[C@@H](Cc1ccccc1)N1C(=O)/C(=C/c2cn(-c3ccccc3)nc2-c2ccc(Cl)cc2Cl)SC1=S | 2 to 9
4 | O=C(O)[C@@H](Cc1ccccc1)N1C(=O)/C(=C/c2cn(-c3ccccc3)nc2-c2ccc3ccccc3c2)SC1=S | 2 to 9
5 | O=C(O)CCN1C(=O)/C(=C/c2cn(-c3ccccc3)nc2-c2ccc(Cl)cc2Cl)SC1=S | 2 to 9
6 | O=C(O)CN1C(=O)/C(=C/c2cn(-c3ccccc3)nc2-c2ccc3ccccc3c2)SC1=S | 2 to 9
7 | O=C(O)CCCCCN1C(=O)/C(=C/c2cn(-c3ccccc3)nc2-c2ccc(Cl)cc2Cl)SC1=S | 2 to 9
8 | O=C(O)CCCN1C(=O)/C(=C/c2cn(-c3ccccc3)nc2-c2ccc(Cl)cc2Cl)SC1=S | 2 to 9

What follows are compounds tested against T2, Tyrosine-protein phosphatase non-receptor type 1 (Homo sapiens) (UniProt P18031) (assay: Time dependent inhibition of PTP1B (unknown origin) using pNPP as substrate).
T2 sequence (whole entry): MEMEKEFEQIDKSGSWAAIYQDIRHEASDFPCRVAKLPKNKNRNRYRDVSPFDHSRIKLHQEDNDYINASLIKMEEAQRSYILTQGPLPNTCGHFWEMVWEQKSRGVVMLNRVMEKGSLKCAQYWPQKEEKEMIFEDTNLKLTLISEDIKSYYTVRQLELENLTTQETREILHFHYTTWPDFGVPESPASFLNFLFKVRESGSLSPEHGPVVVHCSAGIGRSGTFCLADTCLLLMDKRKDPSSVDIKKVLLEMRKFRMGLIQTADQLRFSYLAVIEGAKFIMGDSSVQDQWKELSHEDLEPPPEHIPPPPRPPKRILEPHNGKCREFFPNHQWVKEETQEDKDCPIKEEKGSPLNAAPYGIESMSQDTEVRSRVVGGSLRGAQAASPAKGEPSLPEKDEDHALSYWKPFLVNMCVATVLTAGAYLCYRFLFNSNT

Row | SMILES | TDI
9 | O=C(O)[C@@H](Cc1ccccc1)N1C(=O)/C(=C/c2cn(-c3ccccc3)nc2-c2ccc3ccccc3c2)SC1=S | inactive

These compounds were tested against T3, Tyrosine-protein phosphatase non-receptor type 11 (Homo sapiens) (UniProt Q06124) (assay: Inhibition of SHP2 (unknown origin) at 20 ug/ml using pNPP as substrate).
T3 sequence (whole entry): T1 sequence (Q06124 whole entry)
Outline: (§2)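 Single-point screen at 20 µg/mL of compound against each phosphatase (LAR, SHP-1, SHP-2), with pNPP hydrolysis as the read-out.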

Row | SMILES | inhibition
10 | O=C(O)[C@@H](Cc1ccccc1)N1C(=O)/C(=C/c2cn(-c3ccccc3)nc2-c2ccc3ccccc3c2)SC1=S | inactive
11 | O=C(O)CCN1C(=O)/C(=C/c2cn(-c3ccccc3)nc2-c2ccc(Cl)cc2Cl)SC1=S | inactive
12 | O=C(O)CCCCCN1C(=O)/C(=C/c2cn(-c3ccccc3)nc2-c2ccc(Cl)cc2Cl)SC1=S | inactive
13 | O=C(O)CCCN1C(=O)/C(=C/c2cn(-c3ccccc3)nc2-c2ccc(Cl)cc2Cl)SC1=S | inactive

Each compound was assayed against T4, Tyrosine-protein phosphatase non-receptor type 2 (Homo sapiens, UniProt P17706) (assay: Inhibition of TCPTP (unknown origin) using pNPP as substrate).
T4 sequence (P17706 whole entry): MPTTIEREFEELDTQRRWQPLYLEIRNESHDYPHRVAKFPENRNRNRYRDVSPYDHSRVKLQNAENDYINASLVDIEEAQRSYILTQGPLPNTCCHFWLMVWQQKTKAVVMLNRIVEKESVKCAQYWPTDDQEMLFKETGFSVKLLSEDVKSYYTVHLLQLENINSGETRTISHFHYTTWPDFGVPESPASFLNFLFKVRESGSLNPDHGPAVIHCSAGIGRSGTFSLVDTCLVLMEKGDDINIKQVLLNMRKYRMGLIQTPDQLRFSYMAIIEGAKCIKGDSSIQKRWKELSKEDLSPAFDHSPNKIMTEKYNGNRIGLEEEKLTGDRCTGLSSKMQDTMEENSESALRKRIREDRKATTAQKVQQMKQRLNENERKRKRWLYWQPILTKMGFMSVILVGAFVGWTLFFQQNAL

Row | SMILES | IC50 [µM]
14 | O=C(O)[C@@H](Cc1ccccc1)N1C(=O)/C(=C/c2cn(-c3ccccc3)nc2-c2ccc(Cl)cc2Cl)SC1=S | 12.7
15 | O=C(O)[C@@H](Cc1ccccc1)N1C(=O)/C(=C/c2cn(-c3ccccc3)nc2-c2ccc3ccccc3c2)SC1=S | 4.61
16 | O=C(O)CCN1C(=O)/C(=C/c2cn(-c3ccccc3)nc2-c2ccc(Cl)cc2Cl)SC1=S | 14
17 | O=C(O)CN1C(=O)/C(=C/c2cn(-c3ccccc3)nc2-c2ccc3ccccc3c2)SC1=S | 7.91
18 | O=C(O)CCCCCN1C(=O)/C(=C/c2cn(-c3ccccc3)nc2-c2ccc(Cl)cc2Cl)SC1=S | 5.63
19 | O=C(O)CCCN1C(=O)/C(=C/c2cn(-c3ccccc3)nc2-c2ccc(Cl)cc2Cl)SC1=S | 9.18

The compounds below were run against T5, Tyrosine-protein phosphatase non-receptor type 6 (Homo sapiens, UniProt P29350) (assay: Inhibition of SHP1 (unknown origin) at 20 ug/ml using pNPP as substrate).
T5 sequence (P29350 whole entry): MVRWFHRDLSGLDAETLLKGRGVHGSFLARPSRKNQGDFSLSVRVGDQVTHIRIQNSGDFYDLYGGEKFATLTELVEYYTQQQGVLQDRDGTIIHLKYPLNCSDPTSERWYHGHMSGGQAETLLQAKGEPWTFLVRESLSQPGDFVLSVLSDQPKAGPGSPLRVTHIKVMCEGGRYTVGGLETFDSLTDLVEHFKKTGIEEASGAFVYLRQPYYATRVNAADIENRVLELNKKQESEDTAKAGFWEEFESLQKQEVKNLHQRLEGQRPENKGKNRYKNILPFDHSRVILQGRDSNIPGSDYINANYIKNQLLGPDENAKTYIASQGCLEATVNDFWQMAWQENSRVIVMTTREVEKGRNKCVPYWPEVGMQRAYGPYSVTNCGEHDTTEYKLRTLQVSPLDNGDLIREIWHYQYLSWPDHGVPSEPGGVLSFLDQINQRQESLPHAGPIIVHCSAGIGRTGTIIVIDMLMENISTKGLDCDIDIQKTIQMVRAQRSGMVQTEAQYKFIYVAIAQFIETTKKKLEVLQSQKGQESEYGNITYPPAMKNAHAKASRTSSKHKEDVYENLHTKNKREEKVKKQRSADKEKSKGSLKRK
Outline: as §2

Row | SMILES | inhibition
20 | O=C(O)[C@@H](Cc1ccccc1)N1C(=O)/C(=C/c2cn(-c3ccccc3)nc2-c2ccc3ccccc3c2)SC1=S | inactive
21 | O=C(O)CCN1C(=O)/C(=C/c2cn(-c3ccccc3)nc2-c2ccc(Cl)cc2Cl)SC1=S | inactive
22 | O=C(O)CCCCCN1C(=O)/C(=C/c2cn(-c3ccccc3)nc2-c2ccc(Cl)cc2Cl)SC1=S | inactive
23 | O=C(O)CCCN1C(=O)/C(=C/c2cn(-c3ccccc3)nc2-c2ccc(Cl)cc2Cl)SC1=S | inactive

What follows are compounds tested against T6, Tyrosine-protein phosphatase non-receptor type 1 (Homo sapiens, UniProt P18031) (assay: Inhibition of PTP1B (unknown origin) using pNPP as substrate).
T6 sequence (P18031 whole entry): T2 sequence (whole entry)

Row | SMILES | IC50 [µM]
24 | O=C(O)[C@@H](Cc1ccccc1)N1C(=O)/C(=C/c2cn(-c3ccccc3)nc2-c2ccc(Cl)cc2Cl)SC1=S | 3.56
25 | O=C(O)[C@@H](Cc1ccccc1)N1C(=O)/C(=C/c2cn(-c3ccccc3)nc2-c2ccc3ccccc3c2)SC1=S | 1.81
26 | O=C(O)CCN1C(=O)/C(=C/c2cn(-c3ccccc3)nc2-c2ccc(Cl)cc2Cl)SC1=S | 7.93
27 | O=C(O)CN1C(=O)/C(=C/c2cn(-c3ccccc3)nc2-c2ccc3ccccc3c2)SC1=S | 4.78
28 | O=C(O)CCCCCN1C(=O)/C(=C/c2cn(-c3ccccc3)nc2-c2ccc(Cl)cc2Cl)SC1=S | 1.35
29 | O=C(O)CCCN1C(=O)/C(=C/c2cn(-c3ccccc3)nc2-c2ccc(Cl)cc2Cl)SC1=S | 3.66

What follows are compounds tested against T6, Tyrosine-protein phosphatase non-receptor type 1 (assay: Competitive type inhibition of PTP1B (unknown origin) using pNPP as substrate by Lineweaver-Burk plot analysis).

Row | SMILES | Ki [µM]
30 | O=C(O)[C@@H](Cc1ccccc1)N1C(=O)/C(=C/c2cn(-c3ccccc3)nc2-c2ccc3ccccc3c2)SC1=S | 0.7

These compounds were tested against Receptor-type tyrosine-protein phosphatase F (Homo sapiens) (UniProt P10586) (assay: Inhibition of LAR (unknown origin) at 20 ug/ml using pNPP as substrate).
Chain of Receptor-type tyrosine-protein phosphatase F (Homo sapiens) (P10586 whole entry): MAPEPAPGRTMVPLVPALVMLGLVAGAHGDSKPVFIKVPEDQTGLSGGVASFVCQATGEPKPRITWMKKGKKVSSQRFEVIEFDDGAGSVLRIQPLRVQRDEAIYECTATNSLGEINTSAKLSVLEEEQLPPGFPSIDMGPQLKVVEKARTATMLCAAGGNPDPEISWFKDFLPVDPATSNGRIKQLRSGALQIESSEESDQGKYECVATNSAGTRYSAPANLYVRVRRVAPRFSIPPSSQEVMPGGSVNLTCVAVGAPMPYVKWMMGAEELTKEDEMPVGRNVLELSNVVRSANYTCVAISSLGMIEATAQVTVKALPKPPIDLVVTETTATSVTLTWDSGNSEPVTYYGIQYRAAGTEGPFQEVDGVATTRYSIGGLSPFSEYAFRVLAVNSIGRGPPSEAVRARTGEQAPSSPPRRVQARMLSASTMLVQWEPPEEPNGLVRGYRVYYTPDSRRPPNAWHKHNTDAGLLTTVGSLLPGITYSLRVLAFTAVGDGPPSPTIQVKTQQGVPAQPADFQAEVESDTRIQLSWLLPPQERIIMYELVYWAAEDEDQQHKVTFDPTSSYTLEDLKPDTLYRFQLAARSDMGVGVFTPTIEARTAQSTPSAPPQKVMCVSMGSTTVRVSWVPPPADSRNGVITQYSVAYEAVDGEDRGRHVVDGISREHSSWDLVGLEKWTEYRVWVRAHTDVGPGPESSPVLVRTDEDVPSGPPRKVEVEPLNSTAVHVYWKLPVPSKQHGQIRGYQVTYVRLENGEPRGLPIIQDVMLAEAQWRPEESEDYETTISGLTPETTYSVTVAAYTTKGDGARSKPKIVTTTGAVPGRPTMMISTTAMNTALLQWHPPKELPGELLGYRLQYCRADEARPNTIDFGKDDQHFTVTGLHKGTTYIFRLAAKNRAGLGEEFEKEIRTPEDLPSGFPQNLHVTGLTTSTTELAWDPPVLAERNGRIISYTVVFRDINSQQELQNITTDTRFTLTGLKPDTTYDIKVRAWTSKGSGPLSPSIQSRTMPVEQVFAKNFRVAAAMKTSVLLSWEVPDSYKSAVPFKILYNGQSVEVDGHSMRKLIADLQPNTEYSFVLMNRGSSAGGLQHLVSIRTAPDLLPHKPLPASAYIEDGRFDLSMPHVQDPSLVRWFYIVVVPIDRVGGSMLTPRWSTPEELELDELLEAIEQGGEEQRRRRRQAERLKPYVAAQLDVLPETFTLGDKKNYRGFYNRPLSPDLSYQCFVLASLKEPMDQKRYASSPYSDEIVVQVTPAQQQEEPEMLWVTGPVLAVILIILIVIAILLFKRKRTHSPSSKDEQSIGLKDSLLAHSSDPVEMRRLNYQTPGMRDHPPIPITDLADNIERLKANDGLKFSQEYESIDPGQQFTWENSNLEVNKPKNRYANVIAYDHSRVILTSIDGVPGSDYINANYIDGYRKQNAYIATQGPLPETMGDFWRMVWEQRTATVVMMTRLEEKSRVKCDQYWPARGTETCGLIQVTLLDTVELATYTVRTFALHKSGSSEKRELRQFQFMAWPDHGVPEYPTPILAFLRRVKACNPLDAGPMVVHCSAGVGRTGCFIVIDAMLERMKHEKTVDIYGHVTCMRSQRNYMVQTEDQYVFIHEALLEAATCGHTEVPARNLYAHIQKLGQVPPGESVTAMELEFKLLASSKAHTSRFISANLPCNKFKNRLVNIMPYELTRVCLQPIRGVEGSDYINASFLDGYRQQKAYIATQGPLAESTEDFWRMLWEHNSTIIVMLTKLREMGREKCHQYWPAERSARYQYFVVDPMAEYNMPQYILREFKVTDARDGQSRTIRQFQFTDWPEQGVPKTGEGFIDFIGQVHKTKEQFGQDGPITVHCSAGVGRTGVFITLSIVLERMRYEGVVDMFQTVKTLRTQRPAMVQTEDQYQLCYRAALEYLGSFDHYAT
Outline: as §2

Row | SMILES | inhibition
31 | O=C(O)[C@@H](Cc1ccccc1)N1C(=O)/C(=C/c2cn(-c3ccccc3)nc2-c2ccc(Cl)cc2Cl)SC1=S | inactive
32 | O=C(O)[C@@H](Cc1ccccc1)N1C(=O)/C(=C/c2cn(-c3ccccc3)nc2-c2ccc3ccccc3c2)SC1=S | inactive
33 | O=C(O)CCN1C(=O)/C(=C/c2cn(-c3ccccc3)nc2-c2ccc(Cl)cc2Cl)SC1=S | inactive
34 | O=C(O)CN1C(=O)/C(=C/c2cn(-c3ccccc3)nc2-c2ccc3ccccc3c2)SC1=S | inactive
35 | O=C(O)CCCCCN1C(=O)/C(=C/c2cn(-c3ccccc3)nc2-c2ccc(Cl)cc2Cl)SC1=S | inactive
36 | O=C(O)CCCN1C(=O)/C(=C/c2cn(-c3ccccc3)nc2-c2ccc(Cl)cc2Cl)SC1=S | inactive

These compounds were tested against T7, M-phase inducer phosphatase 2 (Homo sapiens, UniProt P30305) (assay: Inhibition of CDC25B (unknown origin) using pNPP as substrate).
T7 sequence (P30305 whole entry): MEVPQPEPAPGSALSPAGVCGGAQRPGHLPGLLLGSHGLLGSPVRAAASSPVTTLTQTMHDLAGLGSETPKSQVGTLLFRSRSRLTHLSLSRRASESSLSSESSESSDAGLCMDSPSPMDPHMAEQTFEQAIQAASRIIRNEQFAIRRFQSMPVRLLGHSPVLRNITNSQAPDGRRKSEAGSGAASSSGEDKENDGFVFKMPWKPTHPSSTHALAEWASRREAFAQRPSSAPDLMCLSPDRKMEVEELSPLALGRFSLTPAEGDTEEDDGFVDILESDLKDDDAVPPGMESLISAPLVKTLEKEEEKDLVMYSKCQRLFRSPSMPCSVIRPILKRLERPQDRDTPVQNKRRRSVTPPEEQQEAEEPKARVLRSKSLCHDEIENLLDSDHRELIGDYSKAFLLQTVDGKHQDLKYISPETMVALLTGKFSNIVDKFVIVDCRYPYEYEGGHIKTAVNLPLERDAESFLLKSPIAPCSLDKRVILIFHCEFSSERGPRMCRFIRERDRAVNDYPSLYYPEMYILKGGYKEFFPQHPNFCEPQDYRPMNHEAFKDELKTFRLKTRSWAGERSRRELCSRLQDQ
Outline: as §1

Row | SMILES | IC50 [µM]
37 | O=C(O)[C@@H](Cc1ccccc1)N1C(=O)/C(=C/c2cn(-c3ccccc3)nc2-c2ccc(Cl)cc2Cl)SC1=S | 13.7
38 | O=C(O)[C@@H](Cc1ccccc1)N1C(=O)/C(=C/c2cn(-c3ccccc3)nc2-c2ccc3ccccc3c2)SC1=S | 6.12
39 | O=C(O)CCN1C(=O)/C(=C/c2cn(-c3ccccc3)nc2-c2ccc(Cl)cc2Cl)SC1=S | 17.1
40 | O=C(O)CN1C(=O)/C(=C/c2cn(-c3ccccc3)nc2-c2ccc3ccccc3c2)SC1=S | 11.3
41 | O=C(O)CCCCCN1C(=O)/C(=C/c2cn(-c3ccccc3)nc2-c2ccc(Cl)cc2Cl)SC1=S | 10.9
42 | O=C(O)CCCN1C(=O)/C(=C/c2cn(-c3ccccc3)nc2-c2ccc(Cl)cc2Cl)SC1=S | 13.8

Each compound was assayed against T5, Tyrosine-protein phosphatase non-receptor type 6 (assay: Inhibition of SHP1 (unknown origin) using pNPP as substrate).
Outline: as §1

Row | SMILES | IC50 [µM]
43 | O=C(O)[C@@H](Cc1ccccc1)N1C(=O)/C(=C/c2cn(-c3ccccc3)nc2-c2ccc(Cl)cc2Cl)SC1=S | 16.8
44 | O=C(O)CN1C(=O)/C(=C/c2cn(-c3ccccc3)nc2-c2ccc3ccccc3c2)SC1=S | 24.5

From ChEMBL document CHEMBL4316629, “Discovery of 1,3-diphenyl-1H-pyrazole derivatives containing rhodanine-3-alkanoic acid groups as potential PTP1B inhibitors” (Bioorg Med Chem Lett, 2019)
